TCR-CD3 inh: blocks the human TCR-CD3 interaction; actives 0.37% (n = 360,000); inhibition, % at 9.4 µM; TAMRA-labeled TCR probe fluorescence, biochemical; in the data active = inhibition above about 19%;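 note: recombinant mutant TCR 2C K166C tagged with TAMRA read by polarization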
SIAE primary: inhibitors of human sialic acid acetylesterase SIAE; SIAE FP-Rh probe binding, fluorescence polarization; inhibition, % at 9.66 µM; AID 1053197; actives 0.69% (n = 370,000);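 active = inhibition above a cutoff: mean of compounds within the control limits plus 3 SD of those, cut at about 17% in these data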
ABHD4 inh: inhibits mouse alpha/beta hydrolase domain 4; AID 720543; Q8VD66; inhibition, % at 8.92 µM; purified mABHD4, FP-Rh probe fluorescence polarization; actives 0.54% (n = 370,000);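 active = inhibition exceeding the mean over every tested compound plus 3 SD, cut at about 30% in these data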
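Assay system: mABHD4 protein; medium: HEPES pH 7.0, NaCl, Pluronic buffer; dosing: 8.92 µM, single dose; schedule: 45 min + 60 min at 25 °C; signal: FP readout, ex 525 nm / em 598 nm; read-out: normalized percent inhibition of probe labeling; repeats: single replicate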
ATG4B inhibitor: inhibitors of human ATG4B cysteine protease; Q9Y4P1; ATG4B cleavage of LC3-PLA2, NBD-HPC fluorescence, 1 h; inhibition, % at 8.33 µM; actives 0.51% (n = 340,000); AID 504462; in the data active = inhibition above about 40%
PRMT1 inh: PRMT1 (human) inhibition, primary screen; Q99873; recombinant PRMT1, activity-based probe fluorescence polarization; inhibition, % at 2.79 µM; actives 1.3% (n = 370,000);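 active = inhibition above about 21% made by adding two undisclosed values, limit read from the data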
Target sequence (Q99873 whole entry, looked up): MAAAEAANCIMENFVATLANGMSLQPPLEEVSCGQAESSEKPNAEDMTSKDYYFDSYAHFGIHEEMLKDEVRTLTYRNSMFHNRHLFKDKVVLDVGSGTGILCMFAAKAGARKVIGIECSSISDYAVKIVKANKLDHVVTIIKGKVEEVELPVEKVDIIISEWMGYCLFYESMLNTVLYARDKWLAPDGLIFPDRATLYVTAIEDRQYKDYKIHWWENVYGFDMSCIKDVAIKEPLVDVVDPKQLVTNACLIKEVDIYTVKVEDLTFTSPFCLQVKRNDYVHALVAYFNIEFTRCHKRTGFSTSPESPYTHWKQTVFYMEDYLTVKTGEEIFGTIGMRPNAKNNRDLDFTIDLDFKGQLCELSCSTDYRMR
HTRA1 inhibitor: inhibitors of human serine peptidase HTRA1; AID 504803; Q92743; recombinant HTRA1, FP-rhodamine activity-based probe, fluorescence polarization; inhibition, % at 5.96 µM; actives 0.5% (n = 340,000); in the data active = inhibition above about 36%
SIAE confirm: confirmation of human SIAE inhibitors | SIAE FP-Rh activity-based probe, fluorescence polarization | shares compounds with SIAE primary | actives 13% (n = 2,300) | inhibition, % at 9.66 µM | AID 1117263;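 active = mean inhibition of the replicates above the hit cutoff set in the primary screen, cut at about 17% in these data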;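 note: inhibitors lower polarization as more probe stays unbound to SIAE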
Hits are given with their value; . = inactive; / = not tested or not shown. The list is not random: actives were taken first. Their share in the collection is about 2.9%.

SMILES	TCR-CD3 inh	SIAE primary	ABHD4 inh	ATG4B inhibitor	PRMT1 inh	HTRA1 inhibitor	SIAE confirm
C[C@H](CO)N1C[C@H](C)[C@@H](CN(C)C(=O)CCC(F)(F)F)OCc2cn(nn2)CCCC1=O	.	.	.	/	.	/	/
CC(C)NC(=O)N[C@@H]1C[C@@H]2O[C@@H](CO)CC[C@@H]2O[C@@H]1CCc1ccc(-c2ccccc2F)cc1	/	.	.	/	.	/	/
COC(=O)c1cc2c(c3c4cc(OC)ccc4n(S(=O)(=O)c4ccc(OC)cc4)c13)C(=O)N(Cc1ccccc1)C2	.	.	.	/	.	/	/
COc1cc(C(NC(C)=O)NC(C)=O)ccc1OCc1ccccc1	.	.	.	.	.	.	/
Cc1cccc(NC(=O)C2CCCN2S(=O)(=O)c2cccc3cccnc23)c1C (configuration not stated)	/	.	.	/	.	/	/
CC1CN(c2ccc(NC(=S)Nc3ccc(N4CC(C)OC(C)C4)cc3)cc2)CC(C)O1 (configuration not stated)	.	20.3	.	.	.	.	.
CN(C)c1ccc(/C=N/N2C(=S)SC(C)(C)C2N(O)C(=O)Nc2ccc([N+](=O)[O-])cc2)cc1 (configuration not stated)	.	21.2	.	.	.	.	.
CCOC(=O)c1ccc(N2C(=O)Cc3ccccc3C2=O)cc1	.	.	.	.	.	.	/
Cc1ccc(OCC(=O)Nc2ccc(S(=O)(=O)N3CCN(C)CC3)cc2)cc1	.	17.6	.	.	.	.	.
COc1ccccc1NC(=S)NCc1ccc(Cl)cc1	.	17.7	.	.	.	.	.
O=C(N/N=C/c1cc(Br)cc(Br)c1O)c1ccncc1	.	.	.	.	.	/	/
CCC12CCCN3CCc4c(n(c5ccccc45)C(O)(C(=O)OC)C1)C32 (configuration not stated)	.	20.6	.	.	.	.	.
O=C1NC(=O)/C(=C/c2cccc(O)c2)N1	.	17.5	.	.	.	.	.
O=C(O)CN1C(=O)c2cccc3c(Br)ccc1c23	.	.	.	.	.	.	/
O=c1ccsc2ccccc12	.	.	.	.	.	/	/
CN1/C(=C\C(=O)Nc2ccc(F)cc2)C(C)(C)c2ccccc21	.	.	.	.	.	.	/
Cc1[nH]c2ccccc2c1CC(=O)Nc1ccc(Nc2ccncc2)cc1	.	34.3	.	/	.	/	24.6
O=C1Nc2ccccc2C1=Nc1ccc2[nH]c3ccccc3c2c1	.	17.2	.	.	.	.	.
CC(C)C(=O)OCCCN1CCC2(CCC(c3ccccc3)CC2)C1=O (configuration not stated)	/	.	.	/	.	/	/
O=C(CCc1c[nH]c2ccccc12)Nc1ccc(Oc2cccnc2)cc1	.	21.9	.	/	.	/	32.4
COc1cc2[nH]c(=S)nc(NCCCOC(C)C)c2cc1OC	.	24.0	.	.	.	.	.
O=C(c1cccc(C(F)(F)F)c1)N1CC[C@H]2[C@H](CCCN2Cc2ccc(F)cc2)C1	/	.	.	/	.	/	/
CS(=O)(=O)c1cnc(-c2ccccc2)nc1Sc1ccc(F)cc1	.	17.2	.	.	.	.	.
COc1cc(C(=O)NCCC2=CCCCC2)ccc1OC1CCN(C(C)=O)CC1	.	19.3	.	.	.	.	.
O=C(NCC1CC1)c1ccc(Nc2nc3ccc(Br)cc3[nH]2)cc1	.	25.3	.	.	.	.	.
SMILES	TCR-CD3 inh	SIAE primary	ABHD4 inh	ATG4B inhibitor	PRMT1 inh	HTRA1 inhibitor	SIAE confirm
COc1ccc(-c2[nH]c(-c3cccc(OC)c3)nc2SCC(=O)NC2CCCC2)cc1	.	23.7	.	.	.	.	.
O=C(Nc1nc(-c2cc3ccccc3oc2=O)cs1)c1ccco1	.	.	.	.	.	.	/
CCOC(=O)c1c(CC(C)C)csc1NC(=O)COC(=O)c1cnc(C)cn1	.	.	.	/	.	.	/
O=C(Nc1cccc(S(=O)(=O)N2CCOCC2)c1)c1cn(-c2ccccc2)nc1-c1ccc(F)cc1	.	23.4	.	.	.	.	.
CCN(CC)CCn1c(=N)n(CCO)c2ccccc21	.	21.3	.	.	.	.	.
COc1ccccc1NC(=S)NCCN1CCOCC1	.	17.1	.	.	.	.	.
O=C1[C@@H](C2CC2)[C@@H]2c3ccccc3C=NN2[C@@H]2c3ccccc3C=NN12	/	23.1	.	/	.	/	.
O=C(Cn1c(=O)oc2cc(S(=O)(=O)N3CCCCC3)ccc21)N1CCCCC1	.	17.1	.	.	.	.	.
CCCC(=O)OC12CCCN(C1)/C(=C/c1cccc(OC)c1)C2 (configuration not stated)	/	.	.	/	.	/	/
CCOC(=O)N1CCN(S(=O)(=O)c2ccc(C(=O)N(CCN(CC)CC)c3nc4c(C)cccc4s3)cc2)CC1	.	.	.	.	.	.	/
COC(=O)[C@]12C[C@H](CC(=O)NCc3ccc(OC)c(OC)c3)C(=O)N(CCc3ccc(OC)c(OC)c3)C1=C[C@H](C1CCCC1)O[C@@H]2C	/	.	.	/	.	/	/
CCOC(=O)[C@]12CCCC=C1N(Cc1cccc3ccccc13)C(=O)[C@H](CC(=O)NCCc1ccccc1OC)C2	.	53.0	.	/	.	/	.
C/C(C=NNC(=O)CSc1nc2ccccc2n1Cc1ccccc1Cl)=C\c1ccccc1	/	.	.	/	.	/	/
COc1ccc(Cc2nnc(N)s2)cc1	.	17.2	.	.	.	.	.
O=C1NC(Cc2ccccc2)C(=O)N1Cc1ccccc1 (configuration not stated)	.	.	.	.	.	.	/
O=C(Nc1ccc(Cl)c(Cl)c1)c1cccc2c1-c1ccccc1C2=O	/	.	.	/	.	/	/
COc1cccc(NC2=C(C#N)C(=O)NC(c3cccc(OC)c3O)S2)c1 (configuration not stated)	.	.	.	.	.	.	/
Cc1cccc(C(=O)NCC(=O)NC(C)CCc2ccccc2)c1 (configuration not stated)	.	19.8	.	.	.	.	.
Cn1c(=O)c2[nH]c(SCC(=O)NCCc3ccc(F)cc3)nc2n(C)c1=O	/	.	.	/	.	/	/
Cc1c2ccccc2nc2ccccc12	.	.	.	.	.	.	/
CN(c1ccc(O)cc1)c1nc(-c2cccs2)cs1	.	.	.	.	.	.	/
O=C1c2ccccc2C(=O)c2cc(N3CCCCC3)ccc21	.	21.5	.	.	.	.	42.2
COc1ccc(Br)cc1CNC(=O)Nc1cccs1	.	18.8	.	.	.	.	.
CCCc1nc2ccccc2c(C(=O)OCC(=O)NC2CC2)c1CC	.	25.0	.	.	.	.	.

From PubChem
